In ChEMBL document CHEMBL1268976, “Stereocontrolled facile synthesis and antimicrobial activity of oximes and oxime ethers of diversely substituted bispidines” (2010):
Values after ≈ are worked out from the molar mass of the structure shown.

How the values were obtained:
Format in all cases: functional
[1] = tested on: Bacillus subtilis; assay: Antibacterial activity against Bacillus subtilis by broth microdilution method
Summary of the method: (§1)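 In vitro broth microdilution following the NCCLS standard for bacteria (M7-A5). The test panel was Bacillus subtilis, Staphylococcus aureus, Klebsiella pneumoniae and Pseudomonas aeruginosa.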

[2] = tested on: Staphylococcus aureus; assay: Antibacterial activity against Staphylococcus aureus by broth microdilution method; summary of the method: as §1
[3] = tested on: Klebsiella pneumoniae; assay: Antibacterial activity against Klebsiella pneumoniae by broth microdilution method; summary of the method: as §1
[4] = tested on: Pseudomonas aeruginosa; assay: Antibacterial activity against Pseudomonas aeruginosa by broth microdilution method; summary of the method: as §1
[5] = tested on: Candida albicans; assay: Antifungal activity against Candida albicans by broth microdilution method
Summary of the method: (§2)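 Fungal panel of Candida albicans, Candida parapsilosis, Aspergillus niger and Cryptococcus neoformans, tested in vitro by standard NCCLS broth microdilution. The yeast susceptibility reference cited is M27-A.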

[6] = tested on: Candida parapsilosis; assay: Antifungal activity against Candida parapsilosis by broth microdilution method; details: Lodderomyces parapsilosis; summary of the method: as §2
[7] = tested on: Aspergillus niger; assay: Antifungal activity against Aspergillus niger by broth microdilution method; summary of the method: as §2
[8] = tested on: Cryptococcus neoformans; assay: Antimicrobial activity against Cryptococcus neoformans by broth microdilution method; summary of the method: as §2
[9] = tested on: Klebsiella pneumoniae; assay: Ratio of compound MIC90 to gentamicin MIC90 for Klebsiella pneumoniae

MIC90 [1]	MIC90 [2]	MIC90 [3]	MIC90 [4]	MIC90 [5]	MIC90 [6]	MIC90 [7]	MIC90 [8]	SMILES	Ratio [9]
> 128 µg/mL	> 128 µg/mL	16 µg/mL (≈ 30.2 µM)	16 µg/mL (≈ 30.2 µM)	64 µg/mL (≈ 121 µM)	8 µg/mL (≈ 15.1 µM)	64 µg/mL (≈ 121 µM)	> 128 µg/mL	CON=C1C2C(c3ccccc3C)NC(c3ccccc3C)C1C(c1ccccc1C)NC2c1ccccc1C (stereo not given)	8
> 128 µg/mL	> 128 µg/mL	64 µg/mL (≈ 105 µM)	> 128 µg/mL	> 128 µg/mL	> 128 µg/mL	64 µg/mL (≈ 105 µM)	> 128 µg/mL	CON=C1C2C(c3cccc(Cl)c3)NC(c3cccc(Cl)c3)C1C(c1cccc(Cl)c1)NC2c1cccc(Cl)c1 (stereo not given)	–
> 128 µg/mL	> 128 µg/mL	64 µg/mL (≈ 117 µM)	16 µg/mL (≈ 29.3 µM)	32 µg/mL (≈ 58.7 µM)	> 128 µg/mL	16 µg/mL (≈ 29.3 µM)	> 128 µg/mL	CON=C1C2C(c3cccc(F)c3)NC(c3cccc(F)c3)C1C(c1cccc(F)c1)NC2c1cccc(F)c1 (stereo not given)	–
> 128 µg/mL	64 µg/mL (≈ 107 µM)	16 µg/mL (≈ 26.8 µM)	32 µg/mL (≈ 53.6 µM)	8 µg/mL (≈ 13.4 µM)	128 µg/mL (≈ 214 µM)	64 µg/mL (≈ 107 µM)	> 128 µg/mL	ON=C1C2C(c3ccc(Cl)cc3)NC(c3ccc(Cl)cc3)C1C(c1ccc(Cl)cc1)NC2c1ccc(Cl)cc1 (stereo not given)	–
> 128 µg/mL	64 µg/mL (≈ 110 µM)	64 µg/mL (≈ 110 µM)	16 µg/mL (≈ 27.6 µM)	> 128 µg/mL	64 µg/mL (≈ 110 µM)	16 µg/mL (≈ 27.6 µM)	64 µg/mL (≈ 110 µM)	COc1ccc(C2NC(c3ccc(OC)cc3)C3C(=NO)C2C(c2ccc(OC)cc2)NC3c2ccc(OC)cc2)cc1 (stereo not given)	–
64 µg/mL (≈ 120 µM)	16 µg/mL (≈ 30.1 µM)	64 µg/mL (≈ 120 µM)	32 µg/mL (≈ 60.2 µM)	4 µg/mL (≈ 7.53 µM)	> 128 µg/mL	4 µg/mL (≈ 7.53 µM)	128 µg/mL (≈ 241 µM)	ON=C1C2C(c3ccc(F)cc3)NC(c3ccc(F)cc3)C1C(c1ccc(F)cc1)NC2c1ccc(F)cc1 (stereo not given)	–
64 µg/mL (≈ 81.1 µM)	> 128 µg/mL	> 128 µg/mL	> 128 µg/mL	> 128 µg/mL	16 µg/mL (≈ 20.3 µM)	> 128 µg/mL	> 128 µg/mL	CON=C1C2C(c3ccc(Br)cc3)NC(c3ccc(Br)cc3)C1C(c1ccc(Br)cc1)NC2c1ccc(Br)cc1 (stereo not given)	–
> 128 µg/mL	16 µg/mL (≈ 26.2 µM)	4 µg/mL (≈ 6.54 µM)	16 µg/mL (≈ 26.2 µM)	16 µg/mL (≈ 26.2 µM)	> 128 µg/mL	2 µg/mL (≈ 3.27 µM)	16 µg/mL (≈ 26.2 µM)	CON=C1C2C(c3ccccc3Cl)NC(c3ccccc3Cl)C1C(c1ccccc1Cl)NC2c1ccccc1Cl (stereo not given)	–
> 128 µg/mL	> 128 µg/mL	> 128 µg/mL	32 µg/mL (≈ 49.2 µM)	> 128 µg/mL	64 µg/mL (≈ 98.5 µM)	16 µg/mL (≈ 24.6 µM)	16 µg/mL (≈ 24.6 µM)	CCOc1ccccc1C1NC(c2ccccc2OCC)C2C(=NOC)C1C(c1ccccc1OCC)NC2c1ccccc1OCC (stereo not given)	–
> 128 µg/mL	> 128 µg/mL	64 µg/mL (≈ 84 µM)	64 µg/mL (≈ 84 µM)	> 128 µg/mL	> 128 µg/mL	32 µg/mL (≈ 42 µM)	32 µg/mL (≈ 42 µM)	CCCCOc1ccc(C2NC(c3ccc(OCCCC)cc3)C3C(=NOC)C2C(c2ccc(OCCCC)cc2)NC3c2ccc(OCCCC)cc2)cc1 (stereo not given)	–
> 128 µg/mL	> 128 µg/mL	32 µg/mL (≈ 49.2 µM)	32 µg/mL (≈ 49.2 µM)	> 128 µg/mL	128 µg/mL (≈ 197 µM)	8 µg/mL (≈ 12.3 µM)	16 µg/mL (≈ 24.6 µM)	CCOc1ccc(C2NC(c3ccc(OCC)cc3)C3C(=NOC)C2C(c2ccc(OCC)cc2)NC3c2ccc(OCC)cc2)cc1 (stereo not given)	–
> 128 µg/mL	> 128 µg/mL	> 128 µg/mL	32 µg/mL (≈ 62.1 µM)	64 µg/mL (≈ 124 µM)	32 µg/mL (≈ 62.1 µM)	> 128 µg/mL	> 128 µg/mL	Cc1ccc(C2NC(c3ccc(C)cc3)C3C(=NO)C2C(c2ccc(C)cc2)NC3c2ccc(C)cc2)cc1 (stereo not given)	–
> 128 µg/mL	> 128 µg/mL	> 128 µg/mL	> 128 µg/mL	> 128 µg/mL	> 128 µg/mL	128 µg/mL (≈ 145 µM)	> 128 µg/mL	ON=C1C2C(c3ccc(OCc4ccccc4)cc3)NC(c3ccc(OCc4ccccc4)cc3)C1C(c1ccc(OCc3ccccc3)cc1)NC2c1ccc(OCc2ccccc2)cc1 (stereo not given)	–
> 128 µg/mL	> 128 µg/mL	32 µg/mL (≈ 49.7 µM)	16 µg/mL (≈ 24.8 µM)	32 µg/mL (≈ 49.7 µM)	32 µg/mL (≈ 49.7 µM)	16 µg/mL (≈ 24.8 µM)	32 µg/mL (≈ 49.7 µM)	CSc1ccc(C2NC(c3ccc(SC)cc3)C3C(=NO)C2C(c2ccc(SC)cc2)NC3c2ccc(SC)cc2)cc1 (stereo not given)	–
> 128 µg/mL	> 128 µg/mL	> 128 µg/mL	> 128 µg/mL	64 µg/mL (≈ 76 µM)	128 µg/mL (≈ 152 µM)	128 µg/mL (≈ 152 µM)	> 128 µg/mL	CON=C1C2C(c3cccc(Oc4ccccc4)c3)NC(c3cccc(Oc4ccccc4)c3)C1C(c1cccc(Oc3ccccc3)c1)NC2c1cccc(Oc2ccccc2)c1 (stereo not given)	–
> 128 µg/mL	128 µg/mL (≈ 199 µM)	128 µg/mL (≈ 199 µM)	16 µg/mL (≈ 24.9 µM)	128 µg/mL (≈ 199 µM)	8 µg/mL (≈ 12.5 µM)	128 µg/mL (≈ 199 µM)	> 128 µg/mL	CON=C1C2C(c3ccc(C(C)C)cc3)NC(c3ccc(C(C)C)cc3)C1C(c1ccc(C(C)C)cc1)NC2c1ccc(C(C)C)cc1 (stereo not given)	–
> 128 µg/mL	> 128 µg/mL	> 128 µg/mL	32 µg/mL (≈ 56 µM)	> 128 µg/mL	64 µg/mL (≈ 112 µM)	> 128 µg/mL	> 128 µg/mL	CCc1ccc(C2NC(c3ccc(CC)cc3)C3C(=NO)C2C(c2ccc(CC)cc2)NC3c2ccc(CC)cc2)cc1 (stereo not given)	–
> 128 µg/mL	> 128 µg/mL	64 µg/mL (≈ 109 µM)	32 µg/mL (≈ 54.6 µM)	128 µg/mL (≈ 218 µM)	32 µg/mL (≈ 54.6 µM)	> 128 µg/mL	> 128 µg/mL	CCc1ccc(C2NC(c3ccc(CC)cc3)C3C(=NOC)C2C(c2ccc(CC)cc2)NC3c2ccc(CC)cc2)cc1 (stereo not given)	–
> 128 µg/mL	> 128 µg/mL	> 128 µg/mL	128 µg/mL (≈ 221 µM)	> 128 µg/mL	> 128 µg/mL	64 µg/mL (≈ 110 µM)	> 128 µg/mL	COc1cccc(C2NC(c3cccc(OC)c3)C3C(=NO)C2C(c2cccc(OC)c2)NC3c2cccc(OC)c2)c1 (stereo not given)	–
64 µg/mL (≈ 117 µM)	8 µg/mL (≈ 14.7 µM)	16 µg/mL (≈ 29.3 µM)	4 µg/mL (≈ 7.33 µM)	2 µg/mL (≈ 3.67 µM)	> 128 µg/mL	2 µg/mL (≈ 3.67 µM)	32 µg/mL (≈ 58.7 µM)	CON=C1C2C(c3ccc(F)cc3)NC(c3ccc(F)cc3)C1C(c1ccc(F)cc1)NC2c1ccc(F)cc1 (stereo not given)	–
> 128 µg/mL	> 128 µg/mL	> 128 µg/mL	64 µg/mL (≈ 107 µM)	> 128 µg/mL	> 128 µg/mL	64 µg/mL (≈ 107 µM)	> 128 µg/mL	ON=C1C2C(c3cccc(Cl)c3)NC(c3cccc(Cl)c3)C1C(c1cccc(Cl)c1)NC2c1cccc(Cl)c1 (stereo not given)	–
128 µg/mL (≈ 187 µM)	> 128 µg/mL	64 µg/mL (≈ 93.6 µM)	> 128 µg/mL	> 128 µg/mL	64 µg/mL (≈ 93.6 µM)	64 µg/mL (≈ 93.6 µM)	> 128 µg/mL	C=CCOc1ccc(C2NC(c3ccc(OCC=C)cc3)C3C(=NO)C2C(c2ccc(OCC=C)cc2)NC3c2ccc(OCC=C)cc2)cc1 (stereo not given)	–
> 128 µg/mL	> 128 µg/mL	> 128 µg/mL	> 128 µg/mL	> 128 µg/mL	> 128 µg/mL	> 128 µg/mL	> 128 µg/mL	ON=C1C2C(c3cccc(Br)c3)NC(c3cccc(Br)c3)C1C(c1cccc(Br)c1)NC2c1cccc(Br)c1 (stereo not given)	–
